Data: ChEMBL document CHEMBL1140999, “Succinyl hydroxamates as potent and selective non-peptidic inhibitors of procollagen C-proteinase: design, synthesis, and evaluation as topically applied, dermal anti-scarring agents” (Bioorg Med Chem Lett, 2008)
In brackets after ≈: the same amount, converted by molar mass.

Tests used:
[1] = target: T1, Bone morphogenetic protein 1 (Homo sapiens, UniProt P13497); assay: Inhibition of human procollagen C-proteinase expressed in CHO cells by fluorescence assay; format: cell-based
T1 sequence (P13497 whole entry): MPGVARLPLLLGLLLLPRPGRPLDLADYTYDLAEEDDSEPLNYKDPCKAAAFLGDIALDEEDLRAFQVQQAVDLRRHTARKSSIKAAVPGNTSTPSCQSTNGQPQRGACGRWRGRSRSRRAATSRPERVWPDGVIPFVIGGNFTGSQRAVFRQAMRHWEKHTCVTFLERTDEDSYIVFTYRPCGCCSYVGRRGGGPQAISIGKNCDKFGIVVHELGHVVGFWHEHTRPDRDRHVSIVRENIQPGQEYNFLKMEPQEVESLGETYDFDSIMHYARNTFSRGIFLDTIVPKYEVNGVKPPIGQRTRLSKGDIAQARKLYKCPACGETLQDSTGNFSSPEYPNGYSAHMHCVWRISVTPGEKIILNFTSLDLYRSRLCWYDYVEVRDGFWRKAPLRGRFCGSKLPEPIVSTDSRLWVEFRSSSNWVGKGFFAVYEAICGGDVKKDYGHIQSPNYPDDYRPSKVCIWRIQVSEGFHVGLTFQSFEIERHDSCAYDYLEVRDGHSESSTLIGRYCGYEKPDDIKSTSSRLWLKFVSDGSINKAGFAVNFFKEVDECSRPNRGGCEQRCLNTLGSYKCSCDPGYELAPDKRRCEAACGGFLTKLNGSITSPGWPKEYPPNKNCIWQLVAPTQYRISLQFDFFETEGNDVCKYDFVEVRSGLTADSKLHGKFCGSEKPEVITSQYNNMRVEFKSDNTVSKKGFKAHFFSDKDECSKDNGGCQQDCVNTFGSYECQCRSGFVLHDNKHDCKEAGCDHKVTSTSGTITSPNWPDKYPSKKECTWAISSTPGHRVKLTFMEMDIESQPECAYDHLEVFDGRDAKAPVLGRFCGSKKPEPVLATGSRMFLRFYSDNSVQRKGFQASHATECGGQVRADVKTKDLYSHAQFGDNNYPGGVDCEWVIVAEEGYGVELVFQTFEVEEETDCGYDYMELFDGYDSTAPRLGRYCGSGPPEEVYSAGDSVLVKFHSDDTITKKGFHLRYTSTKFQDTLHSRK

[2] = Volume of distribution in rat at 2 mg/kg, iv administered as single dose; format: ADME, organism-based; parameters: dose 2 mg/kg, route intravenous; conditions: in vivo
Outline: (§1)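 Male rats (n = 2) received a single intravenous dose of 2 mg/kg. Plasma sampling gave half-life, clearance and volume of distribution. Concentrations were also followed after dosing against the assay's limit of quantification.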

[3] = target: 3',5'-cyclic-AMP phosphodiesterase 4B (Homo sapiens, UniProt Q07343); assay: Inhibition of PDE4B
[4] = Aqueous solubility in phosphate-buffered saline at pH 7.4 by HPLC; format: physicochemical
[5] = Volume of distribution in dog at 0.5 mg/kg, iv administered as single dose; format: ADME, organism-based, Canis lupus familiaris; parameters: dose 0.5 mg/kg, route intravenous; conditions: in vivo
Outline: (§2)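 Male dogs (n = 2) received a single intravenous dose of 0.5 mg/kg or a single oral dose of 2 mg/kg. Plasma concentrations were used to derive half-life, clearance, volume of distribution, Cmax, Tmax and oral bioavailability.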

[6] = Oral bioavailability in dog at 2 mg/kg administered as single dose; format: ADME, organism-based, Canis lupus familiaris; conditions: in vivo; outline: as §2
[7] = Elimination half life in rat at 2 mg/kg, iv administered as single dose; format: ADME, organism-based; parameters: dose 2 mg/kg, route intravenous; conditions: in vivo, read-out: beta t1/2 (converted); outline: as §1
[8] = target: 3',5'-cyclic-AMP phosphodiesterase 4C (Homo sapiens, UniProt Q08493); assay: Inhibition of PDE4C
Zone of skin [9] = assay: Effect on transepidermal penetration in human cadaver skin assessed as TED flux after 24 hrs by LC-MS/MS analysis using [14C]mannitol as receptor fluid; format: functional
Outline: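 Human cadaver stratum corneum was mounted in a Franz diffusion cell and exposed for 24 h to a solution in 50% aqueous propylene glycol (pH 6.8). Compound reaching the receptor chamber was measured and a flux rate was calculated. Reported as mean ± SEM, n = 6–10.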

[10] = Metabolic stability in dog liver microsomes assessed as half life; format: ADME, Canis lupus familiaris, Microsome
[11] = Cmax in dog at 2 mg/kg, po administered as single dose; format: ADME, organism-based, Canis lupus familiaris; parameters: dose 2 mg/kg, route oral; conditions: in vivo; outline: as §2
[12] = Saturated solubility in propylene glycol-citrate buffer-ethanol; format: physicochemical
Zone of skin [13] = assay: Effect on transepidermal penetration in human cadaver skin assessed as TED flux after 24 hrs by LC-MS/MS analysis using [14C]mannitol as receptor fluid in presence of propylene glycol-citrate buffer-ethanol; format: functional
Outline: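 Human cadaver stratum corneum was mounted in a Franz diffusion cell and exposed for 24 h to a solution in propylene glycol–citrate buffer–ethanol (20:30:50). Receptor-chamber concentration was used to calculate TED flux.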

[14] = Elimination half life in dog at 0.5 mg/kg, iv administered as single dose; format: ADME, organism-based, Canis lupus familiaris; parameters: dose 0.5 mg/kg, route intravenous; conditions: in vivo, read-out: beta t1/2 (converted); outline: as §2
[15] = Lipophilicity, log D at pH 7.4; format: physicochemical; conditions: buffer
[16] = Plasma clearance in dog at 0.5 mg/kg, iv administered as single dose; format: ADME, organism-based, Canis lupus familiaris; parameters: dose 0.5 mg/kg, route intravenous; outline: as §2
[17] = target: 3',5'-cyclic-AMP phosphodiesterase 4A (Homo sapiens, UniProt P27815); assay: Inhibition of PDE4A
[18] = Metabolic stability in human liver microsomes assessed as half life; format: ADME, Microsome
[19] = target: 3',5'-cyclic-AMP phosphodiesterase 4D (Homo sapiens, UniProt Q08499); assay: Inhibition of PDE4D
Fibroblast [20] = assay: Reduction in collagen deposition in human fibroblasts at 10 uM after 8 days by HPLC; format: functional; parameters: scale not given: the % may be the effect or the level left
Fibroblast [21] = assay: Reduction in collagen deposition in human fibroblasts after 8 days by HPLC; format: functional, cell-based
[22] = target: T1, Bone morphogenetic protein 1; assay: Inhibition of human procollagen C-proteinase assessed as [3H]procollagen turnover by scintillation counting
[23] = Tmax in dog at 2 mg/kg, po administered as single dose; format: ADME, organism-based, Canis lupus familiaris; parameters: dose 2 mg/kg, route oral; conditions: in vivo; outline: as §2
[24] = Drug level in pig skin assessed as steady state concentration at 0.9 mg/ml in 50% aqueous propylene glycol administered tropically after 24 hrs; format: ADME, tissue-based, Sus scrofa, Zone of skin; conditions: topical or ocular, read-out: Drug uptake
Outline: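 Applied topically to intact pig skin as a 0.9 mg/ml solution in 50% aqueous propylene glycol. Tissue level was measured in the upper dermis as the steady-state concentration at 24 h.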

[25] = Plasma concentration in rat at 2 mg/kg, iv administered as single dose after 2 hrs; format: ADME, organism-based; parameters: dose 2 mg/kg, route intravenous; outline: as §1
[26] = Dissociation constant, pKa of the compound; format: physicochemical
[27] = Plasma clearance in rat at 2 mg/kg, iv administered as single dose; format: ADME, organism-based; parameters: dose 2 mg/kg, route intravenous; outline: as §1
[28] = Metabolic stability in rat liver microsomes assessed as half life; format: ADME, Microsome
Stromelysin-1 = Stromelysin-1 (Homo sapiens, UniProt P08254); assay: Inhibition of human MMP3 by fluorescence assay
Stromelysin-1, sequence (P08254 whole entry): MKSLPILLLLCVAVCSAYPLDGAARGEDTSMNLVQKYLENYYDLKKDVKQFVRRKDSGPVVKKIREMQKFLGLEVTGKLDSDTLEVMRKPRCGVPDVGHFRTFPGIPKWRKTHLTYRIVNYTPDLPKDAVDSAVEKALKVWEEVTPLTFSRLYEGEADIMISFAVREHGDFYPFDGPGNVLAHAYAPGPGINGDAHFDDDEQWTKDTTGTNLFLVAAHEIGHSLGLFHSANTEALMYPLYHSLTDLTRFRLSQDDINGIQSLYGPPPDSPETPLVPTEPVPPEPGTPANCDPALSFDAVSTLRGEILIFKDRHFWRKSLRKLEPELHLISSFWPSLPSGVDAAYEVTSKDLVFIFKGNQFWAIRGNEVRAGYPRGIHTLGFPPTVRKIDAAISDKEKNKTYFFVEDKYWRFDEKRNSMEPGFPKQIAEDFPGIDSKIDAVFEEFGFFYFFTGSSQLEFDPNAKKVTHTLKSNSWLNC

3',5'-cyclic-AMP phosphodiesterase 4A, sequence (P27815 whole entry): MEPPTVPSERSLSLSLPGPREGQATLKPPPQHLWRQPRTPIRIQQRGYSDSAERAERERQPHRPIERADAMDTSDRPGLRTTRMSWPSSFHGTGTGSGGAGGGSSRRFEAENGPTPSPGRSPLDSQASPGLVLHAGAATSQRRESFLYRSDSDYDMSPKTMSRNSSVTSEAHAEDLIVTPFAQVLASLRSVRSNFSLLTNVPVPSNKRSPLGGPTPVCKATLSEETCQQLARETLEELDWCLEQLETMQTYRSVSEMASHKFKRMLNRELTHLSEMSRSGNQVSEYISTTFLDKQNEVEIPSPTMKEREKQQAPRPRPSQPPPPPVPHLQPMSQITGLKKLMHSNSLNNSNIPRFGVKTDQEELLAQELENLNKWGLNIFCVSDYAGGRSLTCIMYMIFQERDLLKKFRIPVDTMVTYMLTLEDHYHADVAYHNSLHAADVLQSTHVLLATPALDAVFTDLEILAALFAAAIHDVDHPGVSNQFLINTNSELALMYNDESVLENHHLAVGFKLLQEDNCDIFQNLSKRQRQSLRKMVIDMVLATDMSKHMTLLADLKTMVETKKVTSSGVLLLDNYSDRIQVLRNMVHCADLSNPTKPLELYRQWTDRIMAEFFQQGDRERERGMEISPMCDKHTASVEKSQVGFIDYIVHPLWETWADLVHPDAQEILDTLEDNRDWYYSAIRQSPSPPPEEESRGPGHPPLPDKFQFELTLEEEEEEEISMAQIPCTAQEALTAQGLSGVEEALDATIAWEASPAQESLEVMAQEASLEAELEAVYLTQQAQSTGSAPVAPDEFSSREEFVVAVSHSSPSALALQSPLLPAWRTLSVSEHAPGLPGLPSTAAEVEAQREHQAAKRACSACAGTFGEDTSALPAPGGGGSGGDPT
3',5'-cyclic-AMP phosphodiesterase 4C, sequence (Q08493 whole entry): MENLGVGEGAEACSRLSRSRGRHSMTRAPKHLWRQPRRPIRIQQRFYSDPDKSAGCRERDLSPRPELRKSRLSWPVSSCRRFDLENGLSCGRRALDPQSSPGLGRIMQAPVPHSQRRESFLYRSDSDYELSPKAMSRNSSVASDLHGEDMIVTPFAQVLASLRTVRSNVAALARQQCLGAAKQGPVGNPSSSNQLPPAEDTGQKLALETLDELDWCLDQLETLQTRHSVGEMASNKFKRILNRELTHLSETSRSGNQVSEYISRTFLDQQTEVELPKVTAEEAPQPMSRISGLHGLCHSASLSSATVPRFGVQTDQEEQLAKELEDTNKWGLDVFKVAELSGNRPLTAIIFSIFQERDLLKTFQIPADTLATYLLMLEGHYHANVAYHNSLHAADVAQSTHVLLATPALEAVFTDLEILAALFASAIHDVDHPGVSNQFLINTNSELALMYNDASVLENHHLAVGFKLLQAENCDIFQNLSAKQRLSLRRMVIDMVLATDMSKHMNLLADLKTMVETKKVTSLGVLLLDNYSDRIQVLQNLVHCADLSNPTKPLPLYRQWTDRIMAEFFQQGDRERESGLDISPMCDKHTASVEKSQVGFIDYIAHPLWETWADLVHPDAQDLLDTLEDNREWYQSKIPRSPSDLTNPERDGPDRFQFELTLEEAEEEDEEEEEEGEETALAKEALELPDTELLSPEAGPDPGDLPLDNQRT
3',5'-cyclic-AMP phosphodiesterase 4B, sequence (Q07343 whole entry): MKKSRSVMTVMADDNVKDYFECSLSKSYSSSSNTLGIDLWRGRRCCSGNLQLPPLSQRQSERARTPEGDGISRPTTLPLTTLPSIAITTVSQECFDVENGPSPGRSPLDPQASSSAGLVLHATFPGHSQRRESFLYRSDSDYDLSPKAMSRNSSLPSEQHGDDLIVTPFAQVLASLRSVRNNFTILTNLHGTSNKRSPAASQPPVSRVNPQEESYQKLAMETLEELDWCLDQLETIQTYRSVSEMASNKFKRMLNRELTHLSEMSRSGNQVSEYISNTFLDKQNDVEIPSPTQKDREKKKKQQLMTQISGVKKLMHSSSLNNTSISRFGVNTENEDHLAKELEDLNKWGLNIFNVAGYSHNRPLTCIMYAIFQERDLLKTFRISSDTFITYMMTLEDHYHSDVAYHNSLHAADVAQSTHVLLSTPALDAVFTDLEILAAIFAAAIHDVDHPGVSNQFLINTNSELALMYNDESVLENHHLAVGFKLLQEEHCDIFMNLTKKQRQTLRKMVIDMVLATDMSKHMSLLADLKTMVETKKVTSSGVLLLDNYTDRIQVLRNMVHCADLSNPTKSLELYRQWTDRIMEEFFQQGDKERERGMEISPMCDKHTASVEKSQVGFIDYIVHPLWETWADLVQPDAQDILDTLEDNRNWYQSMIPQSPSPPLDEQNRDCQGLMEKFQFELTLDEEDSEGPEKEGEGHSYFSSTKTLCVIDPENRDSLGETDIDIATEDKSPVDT
3',5'-cyclic-AMP phosphodiesterase 4D, sequence (Q08499 whole entry): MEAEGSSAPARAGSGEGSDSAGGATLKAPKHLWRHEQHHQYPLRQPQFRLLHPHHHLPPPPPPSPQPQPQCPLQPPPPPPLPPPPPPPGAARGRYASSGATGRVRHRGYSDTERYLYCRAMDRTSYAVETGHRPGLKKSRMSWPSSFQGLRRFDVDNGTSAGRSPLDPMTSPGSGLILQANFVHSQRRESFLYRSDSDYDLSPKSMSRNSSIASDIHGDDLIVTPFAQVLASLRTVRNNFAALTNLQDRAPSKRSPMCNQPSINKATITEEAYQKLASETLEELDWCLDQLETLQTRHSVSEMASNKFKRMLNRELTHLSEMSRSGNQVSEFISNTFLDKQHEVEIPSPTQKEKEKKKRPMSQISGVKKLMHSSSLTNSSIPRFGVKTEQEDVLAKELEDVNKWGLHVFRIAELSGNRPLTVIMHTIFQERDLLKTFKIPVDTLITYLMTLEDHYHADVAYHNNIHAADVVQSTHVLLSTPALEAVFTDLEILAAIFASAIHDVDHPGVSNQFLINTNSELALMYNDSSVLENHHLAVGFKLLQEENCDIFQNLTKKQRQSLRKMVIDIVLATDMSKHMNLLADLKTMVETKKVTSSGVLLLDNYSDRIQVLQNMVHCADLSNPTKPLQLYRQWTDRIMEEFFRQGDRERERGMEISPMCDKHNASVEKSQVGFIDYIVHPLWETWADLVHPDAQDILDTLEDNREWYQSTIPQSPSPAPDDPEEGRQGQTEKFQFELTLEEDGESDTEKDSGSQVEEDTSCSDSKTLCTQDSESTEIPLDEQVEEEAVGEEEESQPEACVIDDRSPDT

Molecule `Cc1oc([C@H](CCCC2CCCCC2)CC(=O)NO)nc1C(=O)N(C)C` has an IC50 [1] of 17 nM.
Work on `CN1CCN(C(=O)c2noc([C@H](CCCC3CCCCC3)CC(=O)NO)n2)CC1` yielded an IC50 [1] of 54 nM.
Molecule `NC(=O)c1noc([C@H](CCCC2CCCCC2)CC(=O)NO)n1` has a Vd [2] of 12 L/kg, an IC50 [3] of 1500 nM and a solubility [4] of 35 µg/mL (≈ 108 µM). The Vd [5] was 4.6 L/kg, the bioavailability [6] was 13% and the half-life [7] was 48 min. The IC50 [8] was 2400 nM, the TED (Zone of skin [9]) was 0.3 microg/cm2/h and the half-life [10] was 9 min. For the same molecule, the Cmax [11] was 110 ng/mL, the solubility thermodynamic [12] was 13800 µg/mL (≈ 42500 µM) and the TED (Zone of skin [13]) was 1.59 microg/cm2/h. The half-life [14] was 90 min, the logD [15] was 2.6 and the clearance [16] was 35 mL/min/kg. For the same molecule, the IC50 [17] was 1800 nM, the half-life [18] was 19 min and the IC50 [19] was 900 nM. The Activity (Fibroblast [20]) was 76%, the Activity (Fibroblast [21]) was “Dose-dependent effect” and the IC50 (Fibroblast [21]; 192 h) was 2100 nM. For the same molecule, the IC50 [22] was 26 nM, the Tmax [23] was 30 min and the concentration at 24 h [24] was 10 µM. It also gave a concentration at 2 h [25] of less than 100 ng/mL, a pKa [26] of 9 and a clearance [27] of 157 mL/min/kg. It also gave a half-life [28] of less than 2 min.
With `CCCNC(=O)c1noc([C@H](CCCC2CCCCC2)CC(=O)NO)n1` the IC50 [1] was 32 nM.
With `O=C(O)CNC(=O)c1noc([C@H](CCCC2CCCCC2)CC(=O)NO)n1` the IC50 [1] was 21 nM.
In the case of `O=C(C[C@@H](CCCC1CCCCC1)c1nc(C(=O)N2CCOCC2)no1)NO`, the IC50 [1] is reported as 25 nM.
Molecule `NC(=O)c1noc([C@@H](CCCC2CCCCC2)CC(=O)NO)n1` has an IC50 [1] greater than 2000 nM.
With `CN(C)C(=O)c1noc([C@H](CCCC2CCCCC2)CC(=O)NO)n1` the solubility [4] was 900 µg/mL (≈ 2550 µM), the TED (Zone of skin [9]) was 2.6 microg/cm2/h and the logD [15] was 3.6. The IC50 [1] was 10 nM, the Activity (Fibroblast [20]) was 67% and the IC50 (Stromelysin-1) was 28000 nM. For the same molecule, the IC50 [22] was 9.3 nM.
`O=C(C[C@@H](CCCC1CCCCC1)c1nc(C(=O)N2CCCCC2)no1)NO` gave an IC50 [1] of 26 nM.
For `O=C(C[C@@H](CCCC1CCCCC1)c1nc(C(=O)NCc2ccccn2)no1)NO`, the IC50 [1] was 37 nM.
In the case of `CNC(=O)c1noc([C@H](CCCC2CCCCC2)CC(=O)NO)n1`, the IC50 [1] is reported as 28 nM.
In the case of `O=C(C[C@@H](CCCC1CCCCC1)c1nc(C(=O)NCc2ccccc2)no1)NO`, the IC50 [1] is reported as 57 nM.
Molecule `O=C(C[C@@H](CCCC1CCCCC1)c1nc(C(=O)NCC2CC2)no1)NO` has an IC50 [1] of 33 nM.
`CC(C)NC(=O)c1noc([C@H](CCCC2CCCCC2)CC(=O)NO)n1` gave an IC50 [1] of 21 nM.
With `NC(=O)c1coc([C@H](CCCC2CCCCC2)CC(=O)NO)n1` the IC50 [1] was 73 nM.
In the case of `CN(Cc1ccccc1)C(=O)c1noc([C@H](CCCC2CCCCC2)CC(=O)NO)n1`, the IC50 [1] is reported as 65 nM.
Molecule `CN(C)C(=O)c1coc([C@H](CCCC2CCCCC2)CC(=O)NO)n1` has an IC50 [1] of 45 nM.
In the case of `O=C(C[C@@H](CCCC1CCCCC1)c1nc(C(=O)N2CCCC2)no1)NO`, the IC50 [1] is reported as 43 nM.
In the case of `Cc1oc([C@H](CCCC2CCCCC2)CC(=O)NO)nc1C(N)=O`, the IC50 [1] is reported as 17 nM.
Work on `CN(Cc1ccccn1)C(=O)c1noc([C@H](CCCC2CCCCC2)CC(=O)NO)n1` yielded an IC50 [1] of 40 nM.
